Laboratory results reported in ChEMBL document CHEMBL3525967, “In vitro glucuronidation of the antibacterial triclocarban and its oxidative metabolites” (Drug Metab Dispos, 2012).

Legend:
Format in all cases: ADME
[1] = Drug excretion in human urine; details: read-out: Drug excretion
Liver microsome = assay: Drug metabolism in human liver microsomes assessed as N'-glucuronide-triclocarban formation incubated for 5 mins prior to UDPGA addition measured after 30 mins by LC-UV-ESI-MS/MS analysis; details: 0.5 h
Method in brief: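 Pooled human kidney or liver microsomes (liver: 25 mixed-gender donors), 5 µg protein, in 200 µL 100 mM potassium phosphate pH 7.4. Alamethicin pre-treated on ice 15 min. Final 10 µM TCC (2% DMSO), with 10 mM MgCl2 and 10 mM saccharolactone, preincubated 5 min at 37 °C. Started with UDPGA (20 mM stock). Sampled at 5, 10, 15 and 30 min into ACN containing 1 µM DCC internal standard.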

[2] = molecular target: T1, UDP-glucuronosyltransferase 1A3 (Homo sapiens, UniProt P35503); assay: Drug metabolism assessed as human UGT1A3-mediated N-glucuronide-triclocarban formation expressed in baculovirus infected insect sf9 cells incubated for 5 mins prior to UDPGA addition measured after 5 to 30 mins by LC-UV analysis
T1 sequence (P35503 whole entry): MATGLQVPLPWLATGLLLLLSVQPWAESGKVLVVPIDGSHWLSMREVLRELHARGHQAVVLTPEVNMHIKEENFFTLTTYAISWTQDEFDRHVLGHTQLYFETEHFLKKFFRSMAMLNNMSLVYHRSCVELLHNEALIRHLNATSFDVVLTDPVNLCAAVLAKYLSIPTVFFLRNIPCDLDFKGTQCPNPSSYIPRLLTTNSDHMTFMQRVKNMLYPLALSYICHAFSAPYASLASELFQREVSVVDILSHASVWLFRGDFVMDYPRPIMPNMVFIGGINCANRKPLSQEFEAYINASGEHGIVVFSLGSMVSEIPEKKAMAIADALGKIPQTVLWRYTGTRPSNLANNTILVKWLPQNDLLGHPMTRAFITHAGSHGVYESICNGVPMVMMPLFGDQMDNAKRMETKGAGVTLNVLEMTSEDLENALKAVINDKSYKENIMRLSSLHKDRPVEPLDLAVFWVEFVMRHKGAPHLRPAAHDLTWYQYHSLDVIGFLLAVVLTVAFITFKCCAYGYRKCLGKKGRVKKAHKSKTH
Method in brief: (§1)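 Microsomes or UGT Supersomes (5 µg protein) were held 15 min on ice with alamethicin in 100 mM potassium phosphate pH 7.4. TCC was added at 10 µM (2% DMSO) with 10 mM MgCl2 and 10 mM saccharolactone, pre-warmed 5 min at 37 °C, then started with UDPGA. Samples at 5, 10, 15 and 30 min were quenched in ACN. Product was read by LC-UV at 265 nm; rate came from regression over time, three incubations.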

[3] = molecular target: T2, UDP-glucuronosyltransferase 1A7 (Homo sapiens, UniProt Q9HAW7); assay: Drug metabolism assessed as human UGT1A7-mediated N-glucuronide-triclocarban formation expressed in baculovirus infected insect sf9 cells incubated for 5 mins prior to UDPGA addition measured after 5 to 30 mins by LC-UV analysis; method in brief: as §1
T2 sequence (Q9HAW7 whole entry): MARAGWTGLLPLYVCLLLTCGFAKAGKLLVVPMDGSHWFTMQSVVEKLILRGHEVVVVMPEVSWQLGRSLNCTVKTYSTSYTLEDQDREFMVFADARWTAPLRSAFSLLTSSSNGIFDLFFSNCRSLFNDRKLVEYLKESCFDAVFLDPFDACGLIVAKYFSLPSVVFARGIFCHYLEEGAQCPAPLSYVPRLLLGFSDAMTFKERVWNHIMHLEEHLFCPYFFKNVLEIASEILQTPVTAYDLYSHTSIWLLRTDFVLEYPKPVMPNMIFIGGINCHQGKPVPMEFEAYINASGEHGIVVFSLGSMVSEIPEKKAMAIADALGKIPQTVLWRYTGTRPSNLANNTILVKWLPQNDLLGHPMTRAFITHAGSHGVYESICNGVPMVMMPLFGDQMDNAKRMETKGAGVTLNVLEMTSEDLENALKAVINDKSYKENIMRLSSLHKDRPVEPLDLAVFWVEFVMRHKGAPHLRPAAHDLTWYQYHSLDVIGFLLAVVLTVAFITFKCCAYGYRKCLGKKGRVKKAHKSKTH

[4] = molecular target: T3, UDP-glucuronosyltransferase 2B7 (Homo sapiens, UniProt P16662); assay: Drug metabolism assessed as human UGT2B7-mediated N-glucuronide-triclocarban formation expressed in baculovirus infected insect sf9 cells incubated for 5 mins prior to UDPGA addition measured after 5 to 30 mins by LC-UV analysis; method in brief: as §1
T3 sequence (P16662 whole entry): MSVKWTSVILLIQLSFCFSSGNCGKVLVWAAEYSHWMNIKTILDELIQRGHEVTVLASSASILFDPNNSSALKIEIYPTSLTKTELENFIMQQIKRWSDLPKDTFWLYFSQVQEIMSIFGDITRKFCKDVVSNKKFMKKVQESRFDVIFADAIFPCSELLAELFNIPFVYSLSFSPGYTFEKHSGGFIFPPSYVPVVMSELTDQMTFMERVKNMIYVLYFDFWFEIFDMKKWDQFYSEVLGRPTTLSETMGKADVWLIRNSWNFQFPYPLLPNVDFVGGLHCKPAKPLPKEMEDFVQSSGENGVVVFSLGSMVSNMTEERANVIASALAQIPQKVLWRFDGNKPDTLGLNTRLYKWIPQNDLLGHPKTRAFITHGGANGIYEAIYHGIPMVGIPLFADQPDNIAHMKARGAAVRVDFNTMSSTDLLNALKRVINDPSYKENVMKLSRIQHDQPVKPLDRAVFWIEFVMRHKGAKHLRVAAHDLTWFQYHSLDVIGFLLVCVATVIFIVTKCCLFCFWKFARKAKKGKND

[5] = molecular target: T4, UDP-glucuronosyltransferase 2B15 (Homo sapiens, UniProt P54855); assay: Drug metabolism assessed as human UGT2B15-mediated N-glucuronide-triclocarban formation expressed in baculovirus infected insect sf9 cells incubated for 5 mins prior to UDPGA addition measured after 5 to 30 mins by LC-UV analysis; method in brief: as §1
T4 sequence (P54855 whole entry): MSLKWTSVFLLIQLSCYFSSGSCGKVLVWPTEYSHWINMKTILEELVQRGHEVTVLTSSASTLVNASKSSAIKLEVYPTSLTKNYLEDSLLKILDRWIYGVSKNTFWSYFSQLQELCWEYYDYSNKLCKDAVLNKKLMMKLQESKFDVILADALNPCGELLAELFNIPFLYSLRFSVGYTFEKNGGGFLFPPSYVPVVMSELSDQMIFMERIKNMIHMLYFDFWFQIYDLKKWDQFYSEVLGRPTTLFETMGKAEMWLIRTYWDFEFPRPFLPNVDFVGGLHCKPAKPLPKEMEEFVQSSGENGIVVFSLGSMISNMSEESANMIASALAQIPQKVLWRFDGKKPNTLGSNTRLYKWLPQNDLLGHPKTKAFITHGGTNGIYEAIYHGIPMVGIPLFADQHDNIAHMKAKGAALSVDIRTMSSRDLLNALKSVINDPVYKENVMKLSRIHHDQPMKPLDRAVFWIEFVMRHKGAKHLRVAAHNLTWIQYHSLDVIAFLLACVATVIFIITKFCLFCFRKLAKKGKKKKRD

With `O=C(Nc1ccc(Cl)cc1)Nc1ccc(Cl)c(Cl)c1` [TRICLOCARBAN] the dose excreted [1] was 25%, the Drug metabolism (Liver microsome) was “metabolite_detected” and the Drug metabolism [2] was “metabolite_not_detected”. For the same molecule, the Drug metabolism [3] was “metabolite_not_detected”, the Drug metabolism [4] was “metabolite_not_detected” and the Drug metabolism [5] was “metabolite_not_detected”.
